From ChEMBL document CHEMBL1123619, “Isothiourea derivatives of 6-phenyl-2,3,5,6-tetrahydroimidazo[2,1-b]thiazole with broad-spectrum anthelmintic activity” (J Med Chem, 1987)

What was measured:
[1] = test system: Canis familiaris; experiment: Antihelmethic activity expressed as the percentage of worms eliminated in the feces in dog toxascaris at peroral dose of 30 mg/kg; worms voided and toxascaris egg count reduced to zero for the duration of the test; type: functional, organism-based; set-up: dose 30 mg/kg; settings: Canis lupus familiaris
[2] = test system: Mus musculus; experiment: Nematocidal activity against Nematospiroides dubius induced necropsy in mouse, after oral administration of 100 mg/kg of the compound; type: functional
Procedure, shortened: (§1)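 Seven-week-old female LACA mice infected orally with 100 N. dubius L3 larvae; single gavage dose given at day 10 of infection, groups of four mice; necropsy 4 days later; percent activity from worm burdens of treated versus untreated groups.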

[3] = test system: Mus musculus; experiment: Nematocidal activity against Nematospiroides dubius induced necropsy in mouse, after oral administration of 12.5 mg/kg of the compound; type: functional
Procedure, shortened: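 Female LACA mice (7 weeks) infected orally with 100 N. dubius L3 larvae; single oral dose as solution in PEG 400 on infection day 10, four mice per group; necropsied 4 days later; percent activity by comparing treated and untreated worm burdens.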

[4] = test system: Mus musculus; experiment: Nematocidal activity against Nematospiroides dubius induced necropsy in mouse, after oral administration of 25 mg/kg of the compound; type: functional; procedure, shortened: as §1
[5] = test system: Mus musculus; experiment: Nematocidal against Nematospiroides dubius in mouse was determined at 25 mg/kg peroral dose of compound; type: functional; settings: route oral; procedure, shortened: as §1
[6] = test system: Heligmosomoides polygyrus; experiment: Nematocidal activity against Nematospiroides dubius induced necropsy in mouse, oral administration 200 mg/kg; type: functional; procedure, shortened: as §1
[7] = test system: Mus musculus; experiment: Nematocidal activity against Nematospiroides dubius induced necropsy in mouse, after oral administration of 50 mg/kg of the compound; type: functional; procedure, shortened: as §1
[8] = test system: Ovis aries; experiment: Antihelmethic activity expressed as the percentage of worms eliminated in the feces in sheep abomasum at peroral dose of 15 mg/kg against Trichostrongylus axei; type: functional; settings: route oral
Procedure, shortened: (§2)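 Sheep given a single dose, oral or subcutaneous. Total daily feces collected for 4 days after treatment and examined for expelled worms. Necropsy at day 7 after dosing; lungs, liver and gastrointestinal tract removed and remaining worms identified. Activity calculated by comparing worms passed in feces with those remaining at autopsy. Single animals per test unless otherwise indicated.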

[9] = test system: Ovis aries; experiment: Antihelmethic activity expressed as the percentage of worms eliminated in the feces in sheep abomasum at peroral dose of 30 mg/kg against Haemonchus contortus; type: functional; settings: route oral; procedure, shortened: as §2
[10] = species on record: Ovis aries; experiment: (§3) Antihelmethic activity expressed as the percentage of worms eliminated in the feces in sheep species.; type: functional
Procedure, shortened: (§4)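 Sheep; total daily faeces collected for 4 days after treatment and searched for expelled worms; necropsy 7 days post-dose with lungs, liver and GI tract examined and worms identified; activity from worms passed in faeces versus worms remaining in host at autopsy.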

[11] = test system: Ovis aries; experiment: Antihelmethic activity expressed as the percentage of worms eliminated in the feces in sheep large bowel at peroral dose of 15 mg/kg against Oesophagostomum columbianum.; type: functional; settings: route oral; procedure, shortened: as §2
[12] = test system: Ovis aries; experiment: Antihelmethic activity expressed as the percentage of worms eliminated in the feces in sheep large bowel at subcuteneous dose of 30 mg/kg against Trichuris ovis.; type: functional; procedure, shortened: as §2
[13] = test system: Ovis aries; experiment: Antihelmethic activity expressed as the percentage of worms eliminated in the feces in sheep large bowel at subcuteneous dose of 30 mg/kg against chabertia ovina.; type: functional; procedure, shortened: as §2
[14] = test system: Ovis aries; experiment: Antihelmethic activity expressed as the percentage of worms eliminated in the feces in sheep small intestine at peroral dose of 15 mg/kg against Cooperia curticei; type: functional; settings: route oral; procedure, shortened: as §2
[15] = test system: Ovis aries; experiment: Antihelmethic activity expressed as the percentage of worms eliminated in the feces in sheep small intestine at peroral dose of 15 mg/kg against Nematodirus species; type: functional; settings: route oral; procedure, shortened: as §2
[16] = test system: Ovis aries; experiment: Antihelmethic activity expressed as the percentage of worms eliminated in the feces in sheep small intestine at peroral dose of 15 mg/kg against Strongyloides papillosus; type: functional; settings: route oral; procedure, shortened: as §2
[17] = test system: Ovis aries; experiment: Antihelmethic activity expressed as the percentage of worms eliminated in the feces in sheep small intestine at peroral dose of 15 mg/kg against Trichostrongylus axei; type: functional; settings: route oral; procedure, shortened: as §2
[18] = test system: Ovis aries; experiment: Antihelmethic activity expressed as the percentage of worms eliminated in the feces in sheep small intestine at peroral dose of 30 mg/kg against Bunostomum trigonocephalum.; type: functional; settings: route oral; procedure, shortened: as §2
[19] = test system: Ovis aries; experiment: Antihelmethic activity expressed as the percentage of worms eliminated in the feces in sheep small intestine at peroral dose of 30 mg/kg against Cooperia curticei; type: functional; settings: route oral; procedure, shortened: as §2
[20] = test system: Ovis aries; experiment: Anthelmintic activity against adult liver fluke (Fasciola hepatica) in sheep, after peroral administration of 20 mg/kg was determined; type: functional; settings: route oral
Procedure, shortened: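 Sheep dosed with a single oral dose. Fecal fluke egg output monitored after treatment. Animals necropsied only if the fecal egg count fell. Postmortem Fasciola hepatica burdens compared with untreated control sheep (mean of 10 controls). Single animals per test unless otherwise indicated, with group size given in parentheses. I denotes no effect on fecal fluke egg output.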

[21] = test system: Ovis aries; experiment: Antihelmethic activity expressed as the percentage of worms eliminated in the feces in sheep small intestine at subcuteneous dose of 30 mg/kg against Strongyloides papillosus; type: functional; procedure, shortened: as §2
[22] = test system: Ovis aries; experiment: Antihelmethic activity expressed as the percentage of worms eliminated in the feces in sheep small intestine at subcuteneous dose of 30 mg/kg against Trichostrongylus axei; type: functional; procedure, shortened: as §2
[23] = test system: Ovis aries; experiment: Toxic activity expressed as the percentage against liver fluke in the sheep at 15 mg/kg peroral administration of dose; type: ADME, organism-based; set-up: dose 15 mg/kg, route oral; settings: in vivo, po
Procedure, shortened: (§5)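 Fasciola hepatica in sheep, controlled test; animals necropsied only when fecal egg count fell; postmortem fluke burdens compared with untreated control sheep (10 controls).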

[24] = test system: Ovis aries; experiment: Toxic activity expressed as the percentage against liver fluke in the sheep at 30 mg/kg peroral administration of dose; type: ADME, organism-based; set-up: dose 30 mg/kg, route oral; settings: in vivo, po; procedure, shortened: as §5
[25] = test system: Ovis aries; experiment: Antihelmethic activity expressed as the percentage of worms eliminated in the feces in sheep small intestine at peroral dose of 30 mg/kg against Trichostrongylus axei; type: functional; settings: route oral; procedure, shortened: as §2
[26] = test system: Ovis aries; experiment: Antihelmethic activity expressed as the percentage of worms eliminated in the feces in sheep small intestine at subcuteneous dose of 30 mg/kg against Bunostomum trigonocephalum.; type: functional; procedure, shortened: as §2
[27] = test system: Ovis aries; experiment: Antihelmethic activity expressed as the percentage of worms eliminated in the feces in sheep small intestine at subcuteneous dose of 30 mg/kg against Nematodirus species; type: functional; procedure, shortened: as §2
[28] = species on record: Ovis aries; experiment: as §3; type: functional; procedure, shortened: as §4; remark: listed apart in the source
[29] = test system: Ovis aries; experiment: Antihelmethic activity expressed as the percentage of worms eliminated in the feces in sheep large bowel at peroral dose of 15 mg/kg against Trichuris ovis.; type: functional; settings: route oral; procedure, shortened: as §2
[30] = test system: Ovis aries; experiment: Antihelmethic activity expressed as the percentage of worms eliminated in the feces in sheep large bowel at peroral dose of 30 mg/kg against Lungworm Dictyocaulus filaria.; type: functional; settings: route oral; procedure, shortened: as §2
[31] = test system: Ovis aries; experiment: Antihelmethic activity expressed as the percentage of worms eliminated in the feces in sheep large bowel at peroral dose of 30 mg/kg against Oesophagostomum columbianum.; type: functional; settings: route oral; procedure, shortened: as §2
[32] = test system: Ovis aries; experiment: Antihelmethic activity expressed as the percentage of worms eliminated in the feces in sheep large bowel at peroral dose of 30 mg/kg against Trichuris ovis.; type: functional; settings: route oral; procedure, shortened: as §2
[33] = test system: Ovis aries; experiment: Antihelmethic activity expressed as the percentage of worms eliminated in the feces in sheep large bowel at peroral dose of 30 mg/kg against chabertia ovina.; type: functional; settings: route oral; procedure, shortened: as §2
[34] = test system: Ovis aries; experiment: Antihelmethic activity expressed as the percentage of worms eliminated in the feces in sheep […] at subcuteneous dose of 30 mg/kg against Liver fluke Fasciola hepatica.; type: functional
[35] = test system: Ovis aries; experiment: Antihelmethic activity expressed as the percentage of worms eliminated in the feces in sheep abomasum at subcuteneous dose of 30 mg/kg against Trichostrongylus axei; type: functional; procedure, shortened: as §2
[36] = test system: Ovis aries; experiment: Antihelmethic activity expressed as the percentage of worms eliminated in the feces in sheep […] at peroral dose of 15 mg/kg against Liver fluke Fasciola hepatica.; type: functional; settings: route oral
[37] = test system: Ovis aries; experiment: Antihelmethic activity expressed as the percentage of worms eliminated in the feces in sheep large bowel at peroral dose of 15 mg/kg against Lungworm Dictyocaulus filaria.; type: functional; settings: route oral; procedure, shortened: as §2

**Q.** `CS/C(=N\c1cccc(C2CN3CCSC3=N2)c1)Nc1ccc(C#N)cc1` (stereo not drawn) was tested. Which Activity [1] did it give?
**A.** Its Activity is “no toxic symptoms”.

**Q.** What about the Activity [2] of the same compound?
**A.** The Activity was 100%.

**Q.** And the Activity [3]?
**A.** Its Activity is 28%.

**Q.** And the Activity [4]?
**A.** The Activity was 68%.

**Q.** And the Activity [5]?
**A.** Its Activity is 68.

**Q.** And the Reduction [6]?
**A.** The Reduction was 100%.

**Q.** And the Activity [7]?
**A.** Its Activity is 99%.

**Q.** What about the Reduction [7] of the same compound?
**A.** Its Reduction is 74%.

**Q.** And the Activity [8]?
**A.** Its Activity is 92%.

**Q.** And the Activity [9]?
**A.** Its Activity is 100%.

**Q.** And the Activity [10]?
**A.** Its Activity is 100%.

**Q.** And the Activity [11]?
**A.** Its Activity is 100%.

**Q.** What about the Activity [12] of the same compound?
**A.** Its Activity is 100%.

**Q.** What about the Activity [13] of the same compound?
**A.** Its Activity is 96%.

**Q.** And the Activity [14]?
**A.** The Activity was 99%.

**Q.** What about the Activity [15] of the same compound?
**A.** Its Activity is 100%.

**Q.** And the Activity [16]?
**A.** Its Activity is 100%.

**Q.** What about the Activity [17] of the same compound?
**A.** Its Activity is 100%.

**Q.** What about the Activity [18] of the same compound?
**A.** Its Activity is 100%.

**Q.** And the Activity [19]?
**A.** Its Activity is 100%.

**Q.** And the Activity [20]?
**A.** Its Activity is 89%.

**Q.** What about the Activity [21] of the same compound?
**A.** Its Activity is 100%.

**Q.** And the Activity [22]?
**A.** Its Activity is 100%.

**Q.** What about the Activity [23] of the same compound?
**A.** The Activity was 83%.

**Q.** And the Activity [24]?
**A.** The Activity was 97%.

**Q.** What about the Activity [25] of the same compound?
**A.** The Activity was 100%.

**Q.** What about the Activity [26] of the same compound?
**A.** Its Activity is 100%.

**Q.** And the Activity [27]?
**A.** The Activity was 100%.

**Q.** What about the Activity [28] of the same compound?
**A.** Its Activity is 95%.

**Q.** What about the Activity [29] of the same compound?
**A.** The Activity was 100%.

**Q.** And the Activity [30]?
**A.** Its Activity is 100%.

**Q.** And the Activity [31]?
**A.** The Activity was 93%.

**Q.** What about the Activity [32] of the same compound?
**A.** The Activity was 100%.

**Q.** What about the Activity [33] of the same compound?
**A.** The Activity was 100%.

**Q.** And the Activity [34]?
**A.** Its Activity is 100%.

**Q.** What about the Activity [35] of the same compound?
**A.** Its Activity is 100%.

**Q.** What about the Activity [36] of the same compound?
**A.** The Activity was 100%.

**Q.** And the Activity [37]?
**A.** Its Activity is 100%.
